Experimental data from ChEMBL document CHEMBL1139130, “New C-5 substituted pyrrolotriazine dual inhibitors of EGFR and HER2 protein tyrosine kinases” (Bioorg Med Chem Lett, 2007).

Tests used:
[1] = molecular target: Receptor tyrosine-protein kinase erbB-2 (Homo sapiens, UniProt P04626); assay: Inhibition of human recombinant cytoplasmic HER2 kinase expressed in Sf9 cells
HT-29 = assay: Antiproliferative activity against human HT29 cells
Liver = assay: Metabolic stability in mouse liver microsomes assessed as rate of metabolism per mg protein at 3 uM after 10 mins; type: ADME, Microsome
Method in brief: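 Test compound at 3 µM incubated 10 min with mouse liver microsomes plus NADPH. Rate of metabolism expressed as nmol min⁻¹ mg protein⁻¹.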

NCI-N87 = assay: Antiproliferative activity against human N87 cells; type: functional, cell-based
[2] = molecular target: Epidermal growth factor receptor (Homo sapiens, UniProt P00533)
A2780 = assay: Antiproliferative activity against human A2780 cells; type: functional, cell-based

Sequence of Receptor tyrosine-protein kinase erbB-2 (P04626 whole entry): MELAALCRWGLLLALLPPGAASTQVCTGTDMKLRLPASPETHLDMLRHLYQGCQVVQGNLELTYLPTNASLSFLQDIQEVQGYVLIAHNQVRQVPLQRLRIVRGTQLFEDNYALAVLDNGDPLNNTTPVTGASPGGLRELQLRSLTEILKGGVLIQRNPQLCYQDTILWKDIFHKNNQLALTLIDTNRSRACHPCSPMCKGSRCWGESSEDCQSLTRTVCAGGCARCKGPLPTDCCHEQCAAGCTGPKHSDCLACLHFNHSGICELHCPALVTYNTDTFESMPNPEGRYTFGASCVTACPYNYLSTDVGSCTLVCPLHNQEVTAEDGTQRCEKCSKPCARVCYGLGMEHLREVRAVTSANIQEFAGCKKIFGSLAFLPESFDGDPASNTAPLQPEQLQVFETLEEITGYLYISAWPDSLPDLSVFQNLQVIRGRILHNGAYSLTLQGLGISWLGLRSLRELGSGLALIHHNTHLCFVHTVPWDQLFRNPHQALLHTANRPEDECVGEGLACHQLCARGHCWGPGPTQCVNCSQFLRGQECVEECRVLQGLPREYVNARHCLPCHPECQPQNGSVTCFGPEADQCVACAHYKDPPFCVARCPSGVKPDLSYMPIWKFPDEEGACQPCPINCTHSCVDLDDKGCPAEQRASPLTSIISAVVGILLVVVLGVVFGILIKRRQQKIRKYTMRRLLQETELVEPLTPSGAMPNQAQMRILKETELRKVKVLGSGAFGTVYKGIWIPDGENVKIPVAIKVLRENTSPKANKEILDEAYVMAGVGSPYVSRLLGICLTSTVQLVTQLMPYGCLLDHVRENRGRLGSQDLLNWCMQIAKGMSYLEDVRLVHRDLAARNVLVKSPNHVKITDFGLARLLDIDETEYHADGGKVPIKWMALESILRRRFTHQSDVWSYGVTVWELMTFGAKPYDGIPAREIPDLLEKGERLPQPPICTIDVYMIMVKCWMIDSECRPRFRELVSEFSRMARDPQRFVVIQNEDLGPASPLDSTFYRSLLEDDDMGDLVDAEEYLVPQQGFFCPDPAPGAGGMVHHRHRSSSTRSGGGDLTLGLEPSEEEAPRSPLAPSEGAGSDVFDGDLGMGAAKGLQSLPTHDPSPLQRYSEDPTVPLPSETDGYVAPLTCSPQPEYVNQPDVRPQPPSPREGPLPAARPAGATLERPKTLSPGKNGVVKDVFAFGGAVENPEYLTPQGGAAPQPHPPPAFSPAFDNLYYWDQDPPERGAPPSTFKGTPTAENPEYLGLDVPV
Sequence of Epidermal growth factor receptor (P00533 whole entry): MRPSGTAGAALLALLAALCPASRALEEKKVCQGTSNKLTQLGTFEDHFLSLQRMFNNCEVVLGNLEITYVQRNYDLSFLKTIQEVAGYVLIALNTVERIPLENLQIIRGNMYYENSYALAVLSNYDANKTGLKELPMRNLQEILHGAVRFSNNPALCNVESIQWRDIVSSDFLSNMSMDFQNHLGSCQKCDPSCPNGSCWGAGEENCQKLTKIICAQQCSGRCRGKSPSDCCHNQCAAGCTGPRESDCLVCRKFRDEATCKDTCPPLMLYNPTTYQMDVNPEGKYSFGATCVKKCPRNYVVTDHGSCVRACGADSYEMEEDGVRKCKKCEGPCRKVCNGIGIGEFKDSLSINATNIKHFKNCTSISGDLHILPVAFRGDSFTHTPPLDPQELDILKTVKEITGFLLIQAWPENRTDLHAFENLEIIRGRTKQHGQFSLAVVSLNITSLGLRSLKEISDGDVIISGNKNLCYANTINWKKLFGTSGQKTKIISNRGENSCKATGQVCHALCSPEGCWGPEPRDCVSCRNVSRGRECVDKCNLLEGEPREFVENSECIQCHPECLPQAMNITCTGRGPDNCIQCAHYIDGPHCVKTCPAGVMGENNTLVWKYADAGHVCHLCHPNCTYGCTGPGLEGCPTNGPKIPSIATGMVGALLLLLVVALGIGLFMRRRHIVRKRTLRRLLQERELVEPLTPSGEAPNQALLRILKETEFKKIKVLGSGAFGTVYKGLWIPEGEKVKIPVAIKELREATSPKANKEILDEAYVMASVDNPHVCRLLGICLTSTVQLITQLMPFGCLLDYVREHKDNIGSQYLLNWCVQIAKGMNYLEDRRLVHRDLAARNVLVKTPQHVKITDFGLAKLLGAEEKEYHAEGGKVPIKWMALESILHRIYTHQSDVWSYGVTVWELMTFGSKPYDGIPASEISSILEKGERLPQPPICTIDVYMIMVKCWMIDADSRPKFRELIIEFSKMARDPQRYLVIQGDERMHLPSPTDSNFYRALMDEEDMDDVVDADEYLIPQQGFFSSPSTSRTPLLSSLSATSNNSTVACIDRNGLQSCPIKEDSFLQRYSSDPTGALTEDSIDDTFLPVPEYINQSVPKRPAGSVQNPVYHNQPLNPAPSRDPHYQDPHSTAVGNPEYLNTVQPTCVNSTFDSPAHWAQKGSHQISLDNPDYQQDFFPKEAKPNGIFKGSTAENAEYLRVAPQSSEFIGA

Row | SMILES | IC50 [1] [nM] | Stability (Liver) [nmol/min/mg] | IC50 [2] [nM] | IC50 (A2780) [µM] | IC50 (HT-29) [µM] | IC50 (NCI-N87) [nM]
1 | Cc1ccn2ncnc(Nc3ccc4c(cnn4Cc4cccc(F)c4)c3)c12 | 88 | 0.14 | 81 | – | > 10 | 380
2 | Fc1cccc(Cn2ncc3cc(Nc4ncnn5ccc(COCC6CNCCOC6)c45)ccc32)c1 (stereo unspecified) | 140 | – | 210 | > 10 | – | 2000
3 | Cc1ccn2ncnc(Nc3ccc(F)c(Cl)c3)c12 | > 1000 | – | – | – | – | –
4 | Fc1cccc(Cn2ncc3cc(Nc4ncnn5ccc(COC[C@H]6CCCNC6)c45)ccc32)c1 | 170 | – | 190 | 7.4 | – | 980
5 | C[C@H](c1cccc(F)c1)n1ncc2cc(Nc3ncnn4ccc(COC[C@@H]5CNCCO5)c34)ccc21 | 41 | – | 68 | – | – | 130
6 | C[C@@H](c1cccc(F)c1)n1ncc2cc(Nc3ncnn4ccc(COC[C@@H]5CNCCO5)c34)ccc21 | 510 | – | 400 | – | – | –
7 | Fc1cccc(COc2ccc(Nc3ncnn4ccc(COC[C@@H]5CNCCO5)c34)cc2Cl)c1 | – | – | – | – | – | 610
8 | C[C@H](c1ccccc1)n1ncc2cc(Nc3ncnn4ccc(COC[C@@H]5CNCCO5)c34)ccc21 | 130 | – | 120 | – | – | 660

Continued, in another order:

Row | IC50 [1] [nM] | Stability (Liver) [nmol/min/mg] | IC50 [2] [nM] | IC50 (A2780) [µM] | SMILES | IC50 (HT-29) [µM] | IC50 (NCI-N87) [nM]
9 | 110 | – | 120 | – | OCc1ccn2ncnc(Nc3ccc4c(cnn4Cc4cccc(F)c4)c3)c12 | > 10 | 7400
10 | 110 | – | 140 | > 10 | NC(=O)COCc1ccn2ncnc(Nc3ccc4c(cnn4Cc4cccc(F)c4)c3)c12 | – | 1700
11 | 560 | 0.12 | 620 | – | CN(C)CCCOCc1ccn2ncnc(Nc3ccc4c(cnn4Cc4cccc(F)c4)c3)c12 | – | –
12 | 420 | 0.24 | 340 | – | COCc1ccn2ncnc(Nc3ccc4c(cnn4Cc4cccc(F)c4)c3)c12 | – | –
13 | 60 | 0.01 | 64 | 7.4 | NCCCOCc1ccn2ncnc(Nc3ccc4c(cnn4Cc4cccc(F)c4)c3)c12 | – | 640
14 | 70 | 0.02 | 73 | 6 | Fc1cccc(Cn2ncc3cc(Nc4ncnn5ccc(COC6CCNCC6)c45)ccc32)c1 | – | 330
15 | 280 | – | 460 | – | COC(=O)COCc1ccn2ncnc(Nc3ccc4c(cnn4Cc4cccc(F)c4)c3)c12 | – | 1700
16 | 420 | – | – | – | COCCOCc1ccn2ncnc(Nc3ccc4c(cnn4Cc4cccc(F)c4)c3)c12 | – | –
